Results reported in ChEMBL document CHEMBL2177095, “Discovery of selective and potent inhibitors of gram-positive bacterial thymidylate kinase (TMK)” (J Med Chem, 2012).
Values after ≈ are worked out from the molar mass of the structure shown.

Tests used:
[1] = Inhibition of Streptococcus pneumoniae thymidylate kinase assessed as effect on conversion of dTDP to dTMP by luciferin/luciferase reporter gene based assay
[2] = Inhibition of Staphylococcus aureus thymidylate kinase assessed as effect on conversion of dTDP to dTMP by luciferin/luciferase reporter gene based assay
Streptococcus pneumoniae = experiment: Antimicrobial activity against Streptococcus pneumoniae by broth microdilution method; format: functional
Method in brief: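 Test organisms were strains from the AstraZeneca collection.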

Staphylococcus aureus [3] = experiment: Antimicrobial activity against methicillin and quinolone-resistant Staphylococcus aureus by broth microdilution method; format: functional
Method in brief: (§1)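 MICs were determined against bacterial strains from the AstraZeneca collection. For S. aureus, MSQS means methicillin- and quinolone-sensitive, and MRQR means methicillin- and quinolone-resistant.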

Staphylococcus aureus [4] = experiment: Antimicrobial activity against methicillin and quinolone-sensitive Staphylococcus aureus by broth microdilution method; format: functional; method in brief: as §1
[5] = Partition coefficient, log D of the compound at pH 7.4 by shake flask method; conditions: octanol/water
Candida albicans = experiment: Toxicity against Candida albicans; format: organism-based
Thymidylate kinase = molecular target: T1, Thymidylate kinase (Homo sapiens, UniProt P23919); experiment: Inhibition of human thymidylate kinase assessed as effect on ATP production by Escherichia coli DdlA and Malachite green reagent based assay
T1 sequence (P23919 whole entry): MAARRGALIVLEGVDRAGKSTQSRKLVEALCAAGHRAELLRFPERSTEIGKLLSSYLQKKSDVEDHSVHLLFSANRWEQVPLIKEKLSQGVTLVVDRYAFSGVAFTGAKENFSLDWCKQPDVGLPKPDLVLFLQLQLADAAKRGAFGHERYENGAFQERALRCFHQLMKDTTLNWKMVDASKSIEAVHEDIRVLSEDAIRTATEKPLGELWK

[6] = Toxicity against human A549 cells; format: cell-based; conditions: read-out: MIC
Staphylococcus aureus [7] = experiment: Antimicrobial activity against Staphylococcus aureus infected in mouse thigh infection model assessed as compound dose causing microbial infection stasis administered as single dose; format: functional, Thigh muscle

| IC50 [1] [nM] | IC50 [2] [nM] | SMILES | MIC (Streptococcus pneumoniae) [µg/mL] | MIC (Staphylococcus aureus [3]) [µg/mL] | MIC (Staphylococcus aureus [4]) [µg/mL] | also measured |
| --- | --- | --- | --- | --- | --- | --- |
| 400 | 3200 | Cc1cn([C@H]2CCCN(Cc3cccc(Oc4cccc(F)c4)c3)C2)c(=O)[nH]c1=O |  |  |  |  |
| 150 | 1200 | Cc1cn([C@H]2CCCN(Cc3cccc(Oc4cccc(Cl)c4)c3)C2)c(=O)[nH]c1=O |  |  |  |  |
| 100 | 600 | Cc1cn([C@H]2CCCN(Cc3cccc(Oc4cccc(Br)c4)c3)C2)c(=O)[nH]c1=O |  |  |  |  |
| 100 | 2100 | Cc1cn([C@H]2CCCN(Cc3cccc(Oc4cc(F)cc(Cl)c4)c3)C2)c(=O)[nH]c1=O |  |  |  |  |
| 400 | 1500 | Cc1cn([C@H]2CCCN(Cc3cccc(Oc4cc(Cl)cc(Cl)c4)c3)C2)c(=O)[nH]c1=O |  |  |  |  |
| 400 | 8500 | Cc1cn([C@H]2CCCN(Cc3cccc(Oc4ccc(Cl)cc4)c3)C2)c(=O)[nH]c1=O |  |  |  |  |
| 5100 | > 200000 | Cc1cn([C@@H]2CCCN(Cc3cccc(Oc4ccc(Cl)cc4)c3)C2)c(=O)[nH]c1=O |  |  |  |  |
| 400 | 2600 | Cc1cn([C@H]2CCCN(Cc3cccc(Oc4ccc(Cl)c(Cl)c4)c3)C2)c(=O)[nH]c1=O |  |  |  |  |
| 18000 | > 200000 | Cc1cn([C@@H]2CCCN(Cc3cccc(Oc4ccc(Cl)c(Cl)c4)c3)C2)c(=O)[nH]c1=O |  |  |  |  |
| 15000 |  | Cc1cn(C2CCCN(Cc3cccc(Oc4cccc(C(F)(F)F)c4)c3)C2)c(=O)[nH]c1=O (racemic) |  |  |  |  |
| 6000 | 59000 | Cc1ccc(Oc2cccc(CN3CCCC(n4cc(C)c(=O)[nH]c4=O)C3)c2)cc1 (racemic) |  |  |  |  |
| 1300 | 35000 | Cc1cn(C2CCCN(Cc3cccc(Oc4ccc(Cl)cc4)c3)C2)c(=O)[nH]c1=O (racemic) |  |  |  |  |
| 9000 | 143000 | COc1ccc(Oc2cccc(CN3CCCC(n4cc(C)c(=O)[nH]c4=O)C3)c2)cc1 (racemic) |  |  |  |  |
|  |  | C[C@H]1COc2c(N3CCN(C)CC3)c(F)cc3c(=O)c(C(=O)O)cn1c23.C[C@H]1COc2c(N3CCN(C)CC3)c(F)cc3c(=O)c(C(=O)O)cn1c23.O [LEVOFLOXACIN] |  |  |  | Activity (Staphylococcus aureus [7]): 40 mg/kg |

| SMILES | IC50 [1] [nM] | IC50 [2] [nM] | MIC (Streptococcus pneumoniae) [µg/mL] | MIC (Staphylococcus aureus [3]) [µg/mL] | MIC (Staphylococcus aureus [4]) [µg/mL] | also measured |
| --- | --- | --- | --- | --- | --- | --- |
| Cc1cn([C@H]2CCCN(Cc3ccc(C(=O)O)c(Oc4cccc(Cl)c4)c3)C2)c(=O)[nH]c1=O | 1.9 | 73 | 1 (≈ 2.13 µM) | 32 (≈ 68.1 µM) | 32 (≈ 68.1 µM) |  |
| Cc1cn([C@H]2CCCN(Cc3ccc(C(=O)O)c(Oc4cccc(Br)c4)c3)C2)c(=O)[nH]c1=O | 1 | 27 | 1 (≈ 1.94 µM) | 32 (≈ 62.2 µM) | 16 (≈ 31.1 µM) | logD [5]: -0.51 |
| Cc1cccc(Oc2cc(CN3CCC[C@H](n4cc(C)c(=O)[nH]c4=O)C3)ccc2C(=O)O)c1 | 8 | 114 | 4 (≈ 8.9 µM) | 128 (≈ 285 µM) | 64 (≈ 142 µM) |  |
| Cc1cn([C@H]2CCCN(Cc3ccc(C(=O)O)c(Oc4cccc(F)c4)c3)C2)c(=O)[nH]c1=O | 28 | 339 | 32 (≈ 70.6 µM) | 128 (≈ 282 µM) | 128 (≈ 282 µM) | logD [5]: -1 |
| Cc1cn([C@H]2CCCN(Cc3ccc(C(=O)O)c(Oc4cccc(C(F)(F)F)c4)c3)C2)c(=O)[nH]c1=O | 10 |  | 4 (≈ 7.94 µM) | 64 (≈ 127 µM) | 64 (≈ 127 µM) | MIC (Candida albicans): > 64 µg/mL; IC50 (Thymidylate kinase): > 200000 nM; logD [5]: -0.38; MCC [6]: > 64 µg/mL |
| CC[C@H](c1ccc(C(=O)O)c(Oc2cccc(Cl)c2)c1)N1CCC[C@H](n2cc(C)c(=O)[nH]c2=O)C1 (racemic) | 0.6 | 13.7 | 0.1 (≈ 0.201 µM) | 2 (≈ 4.02 µM) | 2 (≈ 4.02 µM) | logD [5]: 0.2 |
